Experimental data taken from BindingDB's records for doi:10.1016/j.bmcl.2019.05.024 (Harvard Medical School, 2019).
pIC50: −log10 of the molar value.

What was measured:
[1] = target: Cyclin-dependent kinase 14 (Homo sapiens, UniProt O94921); assay: Inhibition of FLAG-tagged CDK14 (unknown origin) expressed in human HEK293 cells assessed as blocking of CDK14 pulldown incubated for 4 hrs by biotinylated JNK-IN- based pull down assay
Method in brief: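 Cells were treated with compound at various doses for 4 h and then lysed. Lysates were incubated with biotinylated JNK-IN-7 and captured on streptavidin-coated beads. CDK14 capture was detected by western blot.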

[2] = target: Cyclin-dependent kinase 14/Cyclin-Y (Homo sapiens, UniProt O94921+Q8ND76); assay: Inhibition of recombinant GST-tagged human full length CDK14/cyclin Y (2 to end residues) preincubated for 30 mins by Lantha screen eu binding assay
Method in brief: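 CDK14 binding was measured in a LanthaScreen binding assay. IC50 is the average of three replicates, reported ± standard error.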

Sequence of Cyclin-dependent kinase 14/Cyclin-Y (O94921 whole entry): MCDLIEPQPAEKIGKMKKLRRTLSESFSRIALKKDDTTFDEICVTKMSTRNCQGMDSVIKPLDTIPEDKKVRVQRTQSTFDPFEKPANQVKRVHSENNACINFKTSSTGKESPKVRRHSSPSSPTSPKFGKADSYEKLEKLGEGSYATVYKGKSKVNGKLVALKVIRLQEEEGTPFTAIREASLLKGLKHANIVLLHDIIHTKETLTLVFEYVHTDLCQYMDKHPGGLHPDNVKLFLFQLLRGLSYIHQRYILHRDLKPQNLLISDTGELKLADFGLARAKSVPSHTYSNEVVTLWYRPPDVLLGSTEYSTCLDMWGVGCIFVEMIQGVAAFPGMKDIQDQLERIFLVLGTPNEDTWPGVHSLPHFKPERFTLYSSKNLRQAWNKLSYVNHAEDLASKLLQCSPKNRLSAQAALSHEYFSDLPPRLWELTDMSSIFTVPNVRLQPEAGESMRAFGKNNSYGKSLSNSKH
Sequence of Cyclin-dependent kinase 14/Cyclin-Y (Q8ND76 2-341 limits assumed): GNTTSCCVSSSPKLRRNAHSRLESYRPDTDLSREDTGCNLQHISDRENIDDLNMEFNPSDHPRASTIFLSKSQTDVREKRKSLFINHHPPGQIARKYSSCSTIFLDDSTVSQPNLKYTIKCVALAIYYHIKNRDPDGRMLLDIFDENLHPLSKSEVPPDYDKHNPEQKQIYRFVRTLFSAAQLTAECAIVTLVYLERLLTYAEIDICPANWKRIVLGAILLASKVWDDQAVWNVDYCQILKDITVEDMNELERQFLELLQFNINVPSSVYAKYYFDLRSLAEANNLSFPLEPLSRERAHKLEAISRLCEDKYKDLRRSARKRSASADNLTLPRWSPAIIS
Sequence of Cyclin-dependent kinase 14 (O94921 whole entry): as the sequence (O94921 whole entry) above

Row | pIC50 [1] | pIC50 [2] | Structure (SMILES)
1 | 6.30 |  | C=CC(=O)Nc1cccc(C(=O)N2CCC(NC(=O)c3n[nH]cc3NC(=O)c3c(Cl)cccc3Cl)CC2)c1
2 |  | 7.77 | CN(C)CC=CC(=O)Nc1cccc(C(=O)Nc2ccc(NC(=O)c3n[nH]cc3NC(=O)c3c(Cl)cccc3Cl)cc2)c1
